Screening data (PubChem)
ROMK mod: modulates human ROMK potassium channel activity | 2% of 130,000 active | B-score at 10 µM | AID 1918 | Tet-inducible ROMK, thallium flux fluorescence; actives lie on both sides | P48048;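 active = signal ratio slope over the read window, or its plate-corrected B-score, at least 3 SD from the plate mean, either direction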;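 also: B-score of the F/F0 ratio slope over 7 to 12 s after thallium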
Target sequence (P48048 whole entry, looked up): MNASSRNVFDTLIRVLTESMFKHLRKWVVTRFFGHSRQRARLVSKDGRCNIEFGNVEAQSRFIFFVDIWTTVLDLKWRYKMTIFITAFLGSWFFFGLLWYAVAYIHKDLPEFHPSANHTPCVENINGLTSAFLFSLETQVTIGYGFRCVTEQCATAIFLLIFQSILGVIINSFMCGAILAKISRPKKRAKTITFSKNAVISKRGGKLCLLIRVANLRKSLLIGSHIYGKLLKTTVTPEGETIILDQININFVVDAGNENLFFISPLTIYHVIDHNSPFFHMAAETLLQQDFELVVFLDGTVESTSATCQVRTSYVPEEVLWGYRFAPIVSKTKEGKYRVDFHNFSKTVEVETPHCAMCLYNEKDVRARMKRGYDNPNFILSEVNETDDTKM
Pf gamet viab: kills late stage P. falciparum gametocytes; 0.065% of 150,000 active; inhibition, % at 10.9 µM; AID 743093; P. falciparum stage V gametocytes, ATP luminescence, 24 h;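 active = inhibition above the mean plus 3 SD of compounds within the control limits, set per campaign, cut at about 38% in these data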;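 also: 0% = DMSO wells and 100% = medium only without gametocytes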
Biofilm kill mix: mixture kills Candida albicans biofilm cells; C. albicans biofilm persisters + clotrimazole, fluorescence viability; primary screen in compound mixtures of four per well; inhibition, % at 7.6 µM; 0.02% of 120,000 active;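 active = inhibition above 30.3% in the primary screen of four-compound pools, then above 30% when the compound was retested; inconclusive = passed the primary limit but could not be retested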;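 also: compounds exposed to preformed 24 h biofilms for 48 h; 0% = untreated biofilm control and 100% = clotrimazole plus chlorhexidine kill blank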
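System: C. albicans CAF4-2 wild-type biofilms; Medium: RPMI/MOPS medium, pH 7.0; Reagent: Clotrimazole, 50 µg/mL; Times: biofilm formation 24 h, compound exposure 48 h, 37 °C; Detection: 2-h Alamar Blue fluorescence, 535/590 nm excitation/emission; Evaluation: percent inhibition of biofilm viability.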
ROMK retest: confirmation of human ROMK potassium channel modulators | AID 1917 | 54% of 3,000 active | normalized thallium flux (F/F0 slope) at 10 µM | ROMK thallium flux, fluorescence ratio; stronger effect = lower value | shares compounds with ROMK mod;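 active = Flux at 10 µM at least 3 SD below or above vehicle control mean in one or both replicates; inconclusive = no clear call, values can overlap the other calls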
An asterisk follows results filed as active. The full list was thinned out, with hits kept by preference.

Screening O=C(c1ccccc1F)N1CCN(c2ccc([N+](=O)[O-])c(N3CCOCC3)c2)CC1 returned ROMK mod 0.18 and Biofilm kill mix 23.
For CCN(CCn1cccn1)Cc1c(C(=O)N2C[C@@H](C)O[C@@H](C)C2)nc2ccc(Cl)cn12 the results were ROMK mod 0.26, Pf gamet viab -8 and Biofilm kill mix 21.
`OCC[C@@H]1C[C@H](O)[C@@H](O)[C@]2(CCCc3ccccc3O2)O1` gave Pf gamet viab -21.
For O=c1ccc(C(F)(F)F)cn1Cc1cc(=O)n2cc(Br)ccc2n1 the results were ROMK mod -0.78, Pf gamet viab -8 and Biofilm kill mix -6.
For NC(=O)c1nsc(C(=O)N(c2cccc(F)c2)C(C(=O)NCC2CCCO2)c2cccs2)c1N (stereo not drawn) the results were ROMK mod -0.11, Pf gamet viab 11 and Biofilm kill mix 12.
`Cc1cc(C)cc(NC(=O)N2CCCC2C(=O)Nc2ccc(-n3cnnn3)c(C)c2)c1` (stereo not drawn) gave ROMK retest 0.076.
For C/C=C1\COC(C(=O)NCc2ccccc2)(C(F)(F)F)C=C1C=C(C)C (stereo not drawn) the results were Pf gamet viab -3.
`CC1CCN(c2c(NCC3CCC(C(=O)NCCCc4ccccc4)CC3)c(=O)c2=O)CC1` (stereo not drawn) gave Biofilm kill mix 16.
Screening OCCN1CCN(CC/C=C2/c3ccccc3CSc3ccccc32)CC1 returned Pf gamet viab 18.
`Cc1ccsc1/C=N/NC(=O)c1ccncc1` gave ROMK mod 0.92, Pf gamet viab 5 and Biofilm kill mix 14.
Screening Cc1cc(C2N=C(N)Nc3nc4ccccc4n32)c(C)n1-c1ccccc1Cl (stereo not drawn) returned ROMK mod -5* and ROMK retest 0.059*.
Screening O=C1c2ccccc2S(=O)(=O)N1CC1CC(c2ccc(Cl)cc2)=NO1 (stereo not drawn) returned ROMK mod 0.47, Pf gamet viab 3 and Biofilm kill mix 20.
Cc1ccc(C(=O)Nc2c(C)cc(-c3ccccc3)oc2=O)cc1 was read as ROMK mod 0.98, Pf gamet viab 10 and Biofilm kill mix 8.
Screening COc1ccc(C(C(=O)NC2CCCCC2)N(C(=O)CCl)c2ccc(Cl)cc2)cc1 (stereo not drawn) returned ROMK mod -0.38 and Biofilm kill mix 13.
`NNC(=O)/C=C/c1ccc(Cl)cc1Cl` gave ROMK mod 2.3*, Pf gamet viab 10, Biofilm kill mix 18 and ROMK retest 0.076.
Screening Cc1ccc(C2(CC(=O)N3CCCC3)CCOC(C(C)C)C2)cc1 (stereo not drawn) returned ROMK mod -0.29 and Pf gamet viab 3.
For CC(C)(C)c1ccc(S(=O)(=O)N(CCCN2CCOCC2)Cc2cccs2)cc1 the results were ROMK mod -3.5*, Biofilm kill mix 0 and ROMK retest 0.052*.
Screening S=c1[nH]c2cc(-c3ccccc3)ccc2o1 returned Biofilm kill mix 10 and ROMK retest 0.11*.
For COc1c(Br)cc(/C=N/n2c(-c3ccccc3)n[nH]c2=S)c(O)c1Br the results were Pf gamet viab 7.
CC(c1ccccc1)N1CCc2[nH]c(=S)[nH]c(=O)c2C1 (stereo not drawn) was read as ROMK mod -0.0031 and Biofilm kill mix 14.
`Cc1csc(N2CCCC2=O)n1` gave ROMK mod 0.19, Pf gamet viab 24 and Biofilm kill mix 3.
For CC1C/C(=C/c2cccs2)C(=O)/C(=C/c2cccs2)C1 (stereo not drawn) the results were ROMK mod 2.9*, Pf gamet viab -12, Biofilm kill mix 13 and ROMK retest 0.071.
For C[n+]1c2n(c3ccccc31)N=C(c1cc(C(C)(C)C)c(O)c(C(C)(C)C)c1)CS2 the results were ROMK mod -5.5*, Pf gamet viab -16, Biofilm kill mix 9 and ROMK retest 0.039*.
COc1ccc(/C=C/C2=Nc3ccccc3NC(C)(C)C2)cc1OC was read as ROMK mod -7.8*, Pf gamet viab -19, Biofilm kill mix 22 and ROMK retest 0.043*.
For Cc1noc(C)c1COc1ccc(C(=O)OCC(=O)Nc2ccc3c(c2)OCO3)cc1 the results were ROMK retest 0.072.
`Cc1cccc(N2CCN(C(c3ccccc3)c3nnnn3C(C)(C)C)CC2)c1C` (stereo not drawn) gave ROMK mod -3.3*, Biofilm kill mix 12 and ROMK retest 0.088.
`CC(=O)Nc1ccc(/C=C(\C#N)C(=O)NC2CCCCC2C)cc1` (stereo not drawn) gave ROMK mod -0.095, Pf gamet viab 14 and Biofilm kill mix 3.
O=C(NCCC1=CCCCC1)C(=O)NCc1ccccc1 was read as ROMK mod 1.2*, Biofilm kill mix 7 and ROMK retest 0.079.
`Cc1cc(C)n2nc(CC#N)c(C#N)c2n1` gave ROMK mod -0.6, Pf gamet viab 7 and Biofilm kill mix 13.
Screening CCCS(=O)(=O)N1CCC(C(=O)N2CCC(Cc3ccccc3)CC2)CC1 returned ROMK mod 0.65.
`COCc1nc2ccccc2n1CCc1ccccc1` gave Pf gamet viab 6.
`Cc1ccc(NC(=O)CCc2ccc(S(=O)(=O)N3CCOCC3)cc2)c(C)c1` gave ROMK mod 3.2*, Pf gamet viab 2 and ROMK retest 0.086.
CC(C(=O)Nc1ccccn1)(c1ccccc1)c1ccccc1 was read as Pf gamet viab 17.
For CCOC(=O)COc1c(Br)cc(/C=C2\SC(=O)N(CC(=O)N3CCCC3)C2=O)cc1OC the results were ROMK mod -4.7*, Pf gamet viab -9 and ROMK retest 0.057*.
For CN(C)/C=N/c1c(C#N)cnn1-c1ncnc2sc(-c3ccccc3)cc12 the results were ROMK retest 0.063*.
CC1CC(C)CN(C(=O)c2cc3c(s2)CCC3)C1 (stereo not drawn) was read as ROMK mod -0.8 and Pf gamet viab -15.
CCOc1ccccc1C1C(C#N)=C(N)Nc2onc(-c3ccccc3)c21 (stereo not drawn) was read as ROMK mod 0.074.
O=C(O)c1ccc(-c2nc(-c3ccc(Cl)c(Cl)c3)cs2)cc1 was read as ROMK mod 3.1*, Biofilm kill mix 13 and ROMK retest 0.082.
`COc1coc(C(O)CN)cc1=O` (stereo not drawn) gave ROMK mod 1.9, Pf gamet viab 22 and Biofilm kill mix 16.
Screening Cc1ccc(NC(=S)NNC(=S)Nc2ccc(C)cc2C)cc1 returned ROMK mod 5.3*, Biofilm kill mix 5 and ROMK retest 0.087.
For C[C@H]1CN([C@@H](C)CO)C(=O)c2cc(NC(=O)C3CCCCC3)ccc2O[C@H]1CN(C)S(=O)(=O)c1ccccc1 the results were Pf gamet viab -52.
O=C1C2CC(O)CN2C(=O)N1c1ccccc1 (stereo not drawn) was read as ROMK mod -0.31, Pf gamet viab 2 and Biofilm kill mix 8.
For O=C(Nc1cccnc1)c1ccc(S(=O)(=O)N2CCCCCC2)cc1 the results were ROMK mod 0.4.
COc1ccc2c(c1)OC[C@H]1[C@@H]2N2C(=O)CNC(=O)[C@@]2(C)[C@H]1c1ccccc1 was read as Pf gamet viab 21.
For Cc1nnc(N2C(=O)c3cccc4cccc(c34)C2=O)s1 the results were ROMK mod -0.36 and Pf gamet viab -4.
Screening O=C(COC(=O)/C=C/c1ccc(S(=O)(=O)N2CCOCC2)cc1)NCc1ccc2c(c1)OCO2 returned ROMK mod 1.6, Pf gamet viab -3 and Biofilm kill mix 14.
For COc1ccc(N2C(=O)CC(NNC(=O)c3cccnc3)C2=O)cc1 (stereo not drawn) the results were ROMK mod -0.44, Pf gamet viab 6 and Biofilm kill mix 13.
